# PLC-beta3 inh: inhibitors of human phospholipase C beta3; Q01970; Purified PLC-beta3, fluorogenic substrate, fluorescence; inhibition, % at 12.2 µM; actives 0.18% (n = 370,000); AID 720704; in the data active = inhibition above about 11%;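 also: 0% = median of compound wells on plate and 100% = full blocker control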
# IMP-1 inhibitor: inhibitors of Pseudomonas aeruginosa IMP-1 metallo-beta-lactamase | AID 1556 | inhibition, % at 5.6 µM | purified IMP-1, nitrocefin hydrolysis, epi-absorbance fluorescence | actives 0.45% (n = 290,000);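 active = inhibition above the mean plus 3 SD of all compounds in the same screening run, cut at about 4.5% in these data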;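 also: 0% = IMP-1 with DMSO and 100% = DMSO wells lacking enzyme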
#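 assay system = purified recombinant IMP-1 metallo-beta-lactamase enzyme | schedule = 15 min preincubation plus 25 min reaction at 25 °C | signal = Epi-absorbance fluorescence, 480 nm excitation, 530 nm emission | read-out basis = percent inhibition from optical density relative to buffer-blank wells | controls = IMP-1 with DMSO as 0%, enzyme-free DMSO as 100%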
# VIM-2 inh: blocks Pseudomonas aeruginosa VIM-2 metallo-beta-lactamase; purified VIM-2, nitrocefin hydrolysis, epi-absorbance fluorescence; inhibition, % at 5.6 µM; actives 0.89% (n = 290,000);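 active = inhibition above the mean of all tested compounds plus 3 SD, cutoff set per screening run, cut at about 7.5% in these data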;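 also: red hydrolysis product quenches plate fluorescence so inhibitors raise well fluorescence; 0% = enzyme with DMSO and 100% = DMSO without enzyme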
# PLC-gamma1 inh: blocks human PLC-gamma1 enzyme activity. purified PLC-gamma1, fluorogenic substrate, fluorescence. inhibition, % at 12.2 µM. actives 0.84% (n = 370,000). AID 720700
# PvdQ acylase: P. aeruginosa PvdQ acylase inhibition | purified PvdQ acylase, fluorescence plate reader | inhibition, % at 10 µM | actives 0.063% (n = 340,000); in the data active = inhibition above about 30%, passing the limit was not always enough;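 also: 0% = vehicle neutral wells and 100% = reference inhibitor wells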
# PLCg1 ctr: PLC-gamma1 inhibition, counter-screen for PLC-beta3 hits; shares compounds with PLC-gamma1 inh; purified PLC-gamma1, fluorogenic substrate, fluorescence; inhibition, % at 12.3 µM; AID 743258; actives 3.1% (n = 3,300)
# PLCb3 confirm: confirmation of human PLC-beta3 inhibitors; actives 1% (n = 3,300); inhibition, % at 12.3 µM; shares compounds with PLC-gamma1 inh; AID 743261; purified PLC-beta3, fluorogenic substrate fluorescence; in the data active = inhibition above about 11%
# Numbers without * were called inactive; . = no result given. Sampled rows, rich in hits. Any-hit rate of the full collection: about 2%. Rule as the data show it, unless noted: active = inhibition above about 9.5%; inactive = the rest.
SMILES,PLC-beta3 inh,IMP-1 inhibitor,VIM-2 inh,PLC-gamma1 inh,PvdQ acylase,PLCg1 ctr,PLCb3 confirm
Cc1cc(C)c(S(=O)(=O)Nc2ccc(O)cc2)c(C)c1,-1,-1,0,-2,-12,.,.
O=C(/C=C/c1ccc(Cl)cc1)N1CCN(c2c(Cl)cccc2[N+](=O)[O-])CC1,10,-2,-7,17*,-5,-7,2
O=S(=O)(O)c1ccc(N=NNc2ccc(Br)cc2)cc1,-8,-2,-4,9.8*,-2,-6,-7
Cc1nc(SCC(=O)Nc2cccc(S(=O)(=O)N3CCOCC3)c2)nc(C)c1C,4,.,.,14*,-7,-6,-3
O=C(NCCN1CCOCC1)Nc1ccc(Cl)cc1,-1,-4,0,12*,-9,-3,1
O=C(CC1CCCC1)N1CCN(S(=O)(=O)c2ccc(F)cc2)CC1,-1,.,.,-2,-13,.,.
CCN(CC)S(=O)(=O)c1ccc(F)cc1,7,-3,-4,11*,10,4,3
CCOC(=O)[C@@]12CN(C(=O)OC(C)(C)C)CC=C1N(Cc1ccc(OC)cc1)C(=O)[C@H]2CC(=O)NCC12CC3CC(CC(C3)C1)C2,-4,.,.,0,.,.,.
O=C(NCc1ccccc1)c1n[nH]nc1-c1ccccc1O,-7,-3,-5,17*,6,16*,-6
C=CCNc1nc(NC(C)(C)CO)nc(OC)n1,5,-4,-2,2,-8,.,.
COc1cc(C(=O)NC2CC(C)CC(C)(C)C2)cc(OC)c1OC (stereo unspecified),12*,.,.,5,.,-1,-2
COc1ccc(CCC(=O)Nc2nnc(C(C)(C)C)s2)cc1,-3,-1,0,4,-18,.,.
CCN(C(=O)CSc1nnc(-c2cccnc2)n1Cc1ccco1)c1ccccc1C,0,.,.,-1,.,.,.
O=C(Nc1ccc(S(=O)(=O)Nc2ncccn2)cc1)c1ccc(Br)s1,-4,-2,-2,11*,8,-5,-1
NC1=NC2(CCCCC2)n2c(nc3ccccc32)N1,2,-4,-2,-1,-13,.,.
CCC(C)NCCCOc1cc(Cl)ccc1Cl (stereo unspecified),2,-4,-4,1,-8,.,.
CC(=O)Nc1ccc(NC(=O)C(OC(=O)c2ccccc2)C(OC(=O)c2ccccc2)C(=O)O)cc1 (stereo unspecified),-7,0,-3,-6,2,.,.
Cc1cccc(N2C(=O)/C(=C/c3cccnc3)SC2=S)c1,-9,0,0,-2,-3,.,.
Cc1ccccc1-c1nnn(Cc2ccc(F)cc2Cl)n1,2,-2,-3,11*,-9,-9,-7
O=C(c1ccc(C#Cc2ccccc2)cc1)N1CCC(O)CC1,1,.,.,0,.,.,.
COc1ccc(N=C2SC(CC(=O)Nc3ccccc3)C(=O)N2Cc2ccco2)cc1 (stereo unspecified),11*,-2,-3,8,10,1,2
Cc1sc2nc(COC(=O)CNC(=O)c3cc(F)ccc3F)[nH]c(=O)c2c1C,3,.,.,0,.,.,.
N#CC(c1ccc(=O)[nH]n1)c1ccc(Cl)cc1Cl (stereo unspecified),0,-2,-2,-2,5,.,.
O=C(CN1CCN(S(=O)(=O)c2ccc(Br)cc2)CC1)Nc1ccc2c(c1)OCO2,0,0,-1,10.0*,-9,-3,-3
O=C(OCCN1CCN(C2CN(Cc3cn(Cc4ccc([N+](=O)[O-])cc4)nn3)S(=O)(=O)C2)CC1)c1cc2ccccc2o1 (stereo unspecified),2,.,.,1,.,.,.
SMILES,PLC-beta3 inh,IMP-1 inhibitor,VIM-2 inh,PLC-gamma1 inh,PvdQ acylase,PLCg1 ctr,PLCb3 confirm
O=C(C1=NN[C@@H]2C(=O)N(c3cccc(C(F)(F)F)c3)C(=O)[C@H]12)C(c1ccccc1)c1ccccc1,-13,-3,-2,-10,-4,.,.
COc1cccc(CN2C(=O)N(C(C)C)C(N(O)C(=O)NC(C)C)C2(C)C)c1OC (stereo unspecified),15*,-2,-1,14*,-16,4,5
CCCCC(=O)Nc1ccc(C(=O)Nc2cccnc2)cc1,7,-5,-1,10.0*,4,-4,-2
O=C(/C=C/c1ccco1)c1ccccc1O,-16,-4,-4,-15,-15,.,.
CCn1nc(C)c(CN2CCN(Cc3ccsc3)C(CCO)C2)c1C (stereo unspecified),-3,-3,-5,10*,-11,0,1
NCCC(=O)Nc1ccc(Cl)cc1C(=O)c1ccc[nH]1,-52,.,.,-35,.,.,.
Cc1cc(NS(=O)(=O)c2ccc(NC(=O)Cc3ccccc3)cc2)no1,0,.,.,1,.,.,.
Cc1cc(N)n(-c2ccc([N+](=O)[O-])cc2)n1,1,-2,-4,12*,14,8,5
COc1cccc(OC)c1C(=O)Nc1ccc2c(c1)OCCO2,4,0,-1,4,-15,.,.
COc1ccccc1-c1cc(N)n(S(=O)(=O)c2cccc3nsnc23)n1,3,-3,-3,12*,6,-2,2
Cc1ccc(-c2cc(-c3nnc(SCC(=O)N4c5ccccc5Sc5ccccc54)n3N)[nH]n2)cc1,-2,.,.,0,.,.,.
CC(=O)N1CCc2c1cccc2S(=O)(=O)NC(CC(C)C)C(=O)Nc1ccccc1C (stereo unspecified),2,.,.,1,.,.,.
Cc1cc2c([nH]c3ccccc32)c2c1OC(C)(C)C=C2,0,.,.,1,-7,.,.
O=C(O)c1ccc(Cl)c2c1C1C=CCC1C(c1ccccn1)N2 (stereo unspecified),.,0,-1,.,.,.,.
Cc1c(NC(=O)c2cnc(Cl)c(Cl)c2)c(=O)n(-c2ccccc2)n1C,-6,0,-1,1,-13,.,.
CCCCN(C)C(=O)CSc1nnc(-c2cc(OC)c(OC)c(OC)c2)o1,2,.,.,1,.,.,.
CC(C)=CCC/C(C)=C/CN(CC(C)O)CC(C)O (stereo unspecified),5,-3,-4,3,-4,.,.
COc1cccc(CC(=O)N2CCN(S(=O)(=O)c3ccc(Br)cc3)CC2)c1,5,.,.,12*,12,-8,-5
COc1ccc(Br)cc1S(=O)(=O)N1CC(C)OC(C)C1 (stereo unspecified),11*,-4,-2,4,5,-5,-4
CCOC(=O)C1CCN(Cc2cnc(Oc3ccc(OC)cc3)s2)CC1,11*,-1,0,5,-2,-5,-1
N/C(Cc1ccc(Cl)c(Cl)c1)=N\OC(=O)c1cccs1,12*,-3,-2,9,5,3,10
Cc1cc(C)n(-c2ccc([N+](=O)[O-])cc2)n1,5,-1,0,6,-14,.,.
O=C(NC1C2CC3CC(C2)CC1C3)C1CCCCC1 (stereo unspecified),1,2,0,16*,-9,-7,-3
CCOC(=O)Nc1cc(=O)c([N+](=O)[O-])c(N)[nH]1,13*,.,.,4,.,-3,3
